# Experimental data pooled from the literature.
# Protocols differ between the studies behind these lines.
# Target: Myotonin-protein kinase (DMPK, Homo sapiens, UniProt Q09013)
# One construct used (Q09013 1-629): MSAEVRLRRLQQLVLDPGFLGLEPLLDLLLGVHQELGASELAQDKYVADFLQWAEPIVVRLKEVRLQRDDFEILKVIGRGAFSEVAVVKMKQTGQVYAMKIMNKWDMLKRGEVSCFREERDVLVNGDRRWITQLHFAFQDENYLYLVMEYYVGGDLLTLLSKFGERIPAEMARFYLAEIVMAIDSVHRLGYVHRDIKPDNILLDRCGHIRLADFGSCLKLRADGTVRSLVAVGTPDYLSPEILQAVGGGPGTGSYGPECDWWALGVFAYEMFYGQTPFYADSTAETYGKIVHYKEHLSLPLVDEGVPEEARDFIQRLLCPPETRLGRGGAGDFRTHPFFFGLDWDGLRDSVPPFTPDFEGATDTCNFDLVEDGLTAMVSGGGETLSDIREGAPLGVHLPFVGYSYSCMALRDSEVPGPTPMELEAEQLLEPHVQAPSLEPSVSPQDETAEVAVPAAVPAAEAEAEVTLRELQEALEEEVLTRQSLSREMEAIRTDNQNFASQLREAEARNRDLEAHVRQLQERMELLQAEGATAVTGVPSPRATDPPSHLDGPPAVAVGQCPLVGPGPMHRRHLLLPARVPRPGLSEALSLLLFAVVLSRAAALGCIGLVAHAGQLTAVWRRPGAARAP
Structure (SMILES),assay,setting,remaining binding [%]
O=C1CCc2cc(Nc3cc(OC4CCOCC4)c([N+](=O)[O-])cc3Cl)ccc2N1,"cell-free assay, competition with immobilised ligand",1 µM,96
C[C@H]1CCN(c2nccc(-c3cnn4ncccc34)n2)C1,binding,1 µM,100
O=C(NCCCC1CCCCC1)c1ccc(CNC(=O)c2cnn(-c3ccccc3)c2C(F)(F)F)cc1,"cell-free assay, competition with immobilised ligand",0.1 µM,83
Cc1cnn2ncc(-c3ccnc(N(C)C)n3)c2c1,binding,1 µM,100
CCS(=O)(=O)c1cc2cc(C[C@@](O)(CC(C)(C)c3ccc(F)cc3C(N)=O)C(F)(F)F)[nH]c2cn1,"cell-free assay, competition with immobilised ligand",1 µM,85
O=C(NCCCN1CCOCC1)c1ccc(Nc2nccc(-c3cc4ccccc4s3)n2)cc1,"binding, competition with immobilised ligand",1 µM,100
CCN1CCN(Cc2ccc(C(=O)Nc3ccc(C)c(Oc4ccc5c(c4)CC(=O)N5)c3)cc2C(F)(F)F)CC1,"binding, competition with immobilised ligand",1 µM,88
CNC(=O)c1ccc(Nc2ncc(C(F)(F)F)c(NCc3nccnc3N(C)S(C)(=O)=O)n2)cc1,"cell-free assay, competition with immobilised ligand",0.1 µM,16
COc1ncc2cc3ccccc3nc2c1C#N,"cell-free assay, competition with immobilised ligand",5 µM,100
O=C(NCCCN1CCOCC1)c1ccc(Nc2ncc(Cl)c(-c3ccc(Cl)s3)n2)cc1,"binding, competition with immobilised ligand",1 µM,100
c1cnn2ncc(-c3ccnc(N4CCC45COC5)n3)c2c1,binding,1 µM,98
CO[C@@H](C)c1c(Nc2ccc([C@@H](N(C)C(=O)C3CCS(=O)(=O)CC3)C(F)(F)F)cc2)cnc2cc(Cl)nn12,"cell-free assay, competition with immobilised ligand",1 µM,91
Nc1ncc2c(n1)-c1c([nH]c3ccc(C#CC4CC4)cc13)CCCC2,"binding, competition with immobilised ligand",1 µM,82
C[C@H](NC(=O)c1cnc2n1[C@](C)(Cc1ccc(C#N)cc1)C(=O)N2c1cc(Cl)c(F)c(Cl)c1)C(=O)NC1(c2ccccn2)CC1,"cell-free assay, competition with immobilised ligand",1 µM,67
O=C(Nc1c[nH]nc1C(=O)NC1CCNCC1)c1cc(F)cc(F)c1,"binding, competition with immobilised ligand",1 µM,100
COc1cnc(Nc2cccc(S(N)(=O)=O)c2)nc1N1CCN(c2ccccc2)CC1,"binding, competition with immobilised ligand",1 µM,100
N[C@H]1CCN(c2nccc(-c3cnn4ncccc34)n2)C1,binding,1 µM,57
O=C(c1ccc(Nc2nccc(-c3cc4ccccc4s3)n2)cc1)N1CCC(N2CCCC2)CC1,"binding, competition with immobilised ligand",1 µM,100
CN(C)c1nccc(-c2cnn3ncccc23)n1,binding,1 µM,100
C=CC(=O)N1CCC(C(=O)NCC(=O)N2CCN(c3nc(-c4cnc(N)nc4C(F)F)nc(N4CCOCC4)n3)CC2)CC1,"binding, competition with immobilised ligand",1 µM,87
COc1ccnn2ncc(-c3ccnc(N(C)C)n3)c12,binding,1 µM,100
C[C@H](c1cccc(C#N)c1)n1cc(Cl)cc(C(N)=O)c1=N,"cell-free assay, competition with immobilised ligand",1 µM,100
